From ChEMBL document CHEMBL4513216, “Probing the Open Global Health Chemical Diversity Library for Multistage-Active Starting Points for Next-Generation Antimalarials” (ACS Infect Dis, 2020)

Test: Toxicity liver stage against HepG2, at 10uM
Format: cell-based
Set-up: test concentration 10 uM, cell line HepG2-A16-CD81EGFP
Conditions: human, HepG2-A16-CD81EGFP cells; read-out: INHIBITION
How it was run: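 Uninfected HepG2-A16-CD81EGFP cells, 3 × 10^3 per well, 1536-well, plated on prespotted compound at 10 μM final, parasite-free screening media added to match infected plates; puromycin 10 μM positive, DMSO 0.5% negative; run in parallel with 48 h PbLuc assay at 37 °C, 5% CO2; viability by CellTiter-Glo luminescence, normalized to controls.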

Structure (SMILES) | cytotoxicity at 10 µM [%]
COCc1nc(Cn2c(C)cc(C(F)(F)F)cc2=O)no1 | -2.74
CCN(CC)C(=O)c1ccn(COc2ccccc2)n1 | -0.911
NC(=O)C1CCCCN1C(=O)c1ccc(Br)s1 (configuration not stated) | -6.38
O=C(NCc1nccs1)N1CCOC(c2ccccc2Cl)C1 (configuration not stated) | -3.67
CCc1nnc(N[C@H](C)c2cccc(OC)c2)o1 | 1.35
Cc1cc(NCCC(=O)NC2CCCC2)nc(-c2ccncc2)n1 | 2.25
CN1CCC(Cc2cc(Nc3ncccn3)ncn2)CC1 | 1.05
Cc1ccc(S(=O)(=O)Cc2nsc(N(C)C)n2)c(C)c1 | -25.2
CN(C)c1ccc(C(=O)N2CCC(c3cc4ncccc4[nH]3)CC2)cc1 | -2.32
CC(C)c1nnc2n1CCN(Cc1ccc3c(c1)OCCO3)C2 | -0.234
Cn1cc(CN2CCC[C@]3(C[C@@H](Oc4ccccn4)CO3)C2)cn1 | 7.5
CN(C)C(=O)C1CN(Cc2cccs2)CCN(S(C)(=O)=O)C1 (configuration not stated) | -33.1
CCS(=O)(=O)N1CC[C@H]2[C@H]1CC(=O)N2Cc1csc(C)n1 | -133
Cc1nc[nH]c1C(=O)N1CC[C@@H](NC(=O)c2ccccn2)[C@H](O)C1 | 4.61
CCCn1nc(-c2nc(C3CC3)no2)ccc1=O | 1.77
CCn1ccnc1C1CCN(C(=O)Nc2ccc(OC)cc2)CC1 | -1.77
CCNC(=O)CN(CC)C(=O)c1cccc(Nc2cnn(C)c2)c1 | 7.68
O=C(NCC1CC1)C1CCC2(CCN(C(=O)c3ccoc3)CC2)O1 (configuration not stated) | 4.97
CC(C)[C@H]1CN(Cc2c[nH]nn2)C[C@@H]1NC(=O)C1CCOCC1 | 22.3
O=C(Nc1ccccc1)c1ccc(NCc2ccncc2)nn1 | -3.17
CCn1ncc2c1C(COC)CN(c1ncc(F)cn1)C2 (configuration not stated) | 14.6
CS(=O)(=O)CCC(=O)N1CCC2(CCCN(C3CCOCC3)C2=O)C1 (configuration not stated) | -7.64
OCC1(Cc2ccccc2F)CCCN(c2ccc3ccccc3n2)C1 (configuration not stated) | 22.7

Structure (SMILES) | cytotoxicity at 10 µM [%]
O=C(NCCn1ccnc1)N1CCCC1c1ccsc1 (configuration not stated) | -6.05
Cc1ccc2[nH]c(C3CCN(C)CC3)nc2c1 | 6.79
Cc1noc(C)c1CS(=O)(=O)CC(=O)NCCc1ccccc1 | -5.83
N#CC1(c2ccccc2)CCN(C(=O)C2CCCN(CC(N)=O)C2)CC1 (configuration not stated) | -7.47
Cc1cnn(CCCNC2Cc3ccccc3C2)c1 | 3.34
CCC(CN1CCOCC1)NC(=O)Cc1c(C)[nH]c2cc(C)cc(C)c12 (configuration not stated) | 19.6
COCC(=O)N1C[C@@H](OCc2ccncc2)[C@@H]2OCCC[C@@H]21 | -0.182
O=C(Cc1cccs1)Nc1cnn(C2CCOCC2)c1 | -0.779
Cn1cc(CN2CCO[C@@H]3CN(Cc4ccoc4)C[C@@H]3C2)cn1 | 2.14
Cn1nnnc1SCCNC(=O)C1CCN(C(=O)C2CC2)CC1 | -5.95
COCC(C)(CCO)NC(=O)Nc1cccc(F)c1C (configuration not stated) | 7.94
N#CCCN(CCN1CCOCC1)Cc1ccc(F)c(Br)c1 | -5.01
CCC[C@@H]1CN(C(=O)c2c(F)ccc(C)c2Cl)C[C@H]1C(=O)O | -4.39
C[C@@H]1CN(C(=O)CCCn2nnc(-c3ccc(F)cc3)n2)C[C@]1(C)O | 14.2
CN1CSC[C@H]1C(=O)N1CCN(Cc2cccc(F)c2)CC1 | -6.92
CC(C)c1nc(C2CCCN(C(=O)CCCn3ccnc3)C2)no1 (configuration not stated) | -17.2
CCOc1cc(C(=O)NS(C)(=O)=O)cc(-c2ccccc2)c1OC | 12.5
COCCCn1ccc(NCc2ccc(NC(C)=O)cc2)n1 | 2.33
CC(=O)NC1CCCN(C(=O)CNc2cccc(C)c2Cl)C1 (configuration not stated) | -4.69
CCNc1ncc(C(=O)NCc2csc(-c3ncccn3)n2)cn1 | 6.59
CCS(=O)(=O)N1CCCC(c2ccnc(N(C)C)c2)C1 (configuration not stated) | -5.16
O=C(CN1CCS(=O)(=O)CC1)NC1CCCCc2ccccc21 (configuration not stated) | 7.28
Cc1cccc(OC2(C(=O)O)CCN(C(=O)CCc3ccco3)CC2)c1 | 4.3

Structure (SMILES) | cytotoxicity at 10 µM [%]
O=C(NCCNC(=O)C1CC1)c1cnc(-c2ccccc2)nc1 | 12.3
CCNC(=O)NC(=O)CN1CCOC(c2cccc(Br)c2)C1 (configuration not stated) | 1.83
C1CCC(CSc2nnnn2C2CC2)OC1 (configuration not stated) | 5.29
COC(=O)c1cc2c(OC)c(C)c(OC)cc2[nH]1 | -12.8
CN(CCCOc1ccccc1)C(=O)c1csc(-c2nnc[nH]2)n1 | 10.4
Cc1c(CNC2CCN(c3ccccc3OC(F)F)C2)cnn1C (configuration not stated) | -1.77
Cn1ncnc1-c1ccnc(NCc2ccncc2)n1 | -3.89
CN(Cc1nnc(C2CC2)n1C)C(=O)c1ccnc(OC2CCC2)c1 | -1.01
COCC1CN(S(=O)(=O)c2cccs2)Cc2ncnn2C1 (configuration not stated) | -120
CN1Cc2c(C(=O)NCC3CCCO3)ncn2-c2ccccc2S1(=O)=O (configuration not stated) | -141
Cc1nn(C)c(Cl)c1C(=O)NCc1cccnc1N1CCOCC1 | -132
COc1ccc(CCNC(=O)NCC(O)c2cccc(F)c2)cc1 (configuration not stated) | -6.33
CN(Cc1cccc(-n2cccn2)c1)C(=O)c1ccnc(N)c1 | -0.491
CC(NC(=O)C1CCCCC1)c1cc(O)nc(-c2cccnc2)n1 (configuration not stated) | 5.84
CCN1CCCC(C)(C(=O)NCc2nncn2CCc2ccccc2)C1 (configuration not stated) | -10.2
FC1(F)CCN(Cc2cccnc2)CC12CCN(c1ccccn1)C2 (configuration not stated) | 23
CC(C1CCN(Cc2c(Cl)cncc2Cl)CC1)N1CCOCC1 (configuration not stated) | -8.68
COCCOCC(=O)NC(C#N)c1c(F)cccc1Cl (configuration not stated) | 19.6
CC(C)(C)c1oc(C(N)=O)cc1CN1CCOC(C(F)(F)F)C1 (configuration not stated) | -4.81
CNC(=O)CN1CCC(NC2CSCCc3ccccc32)CC1 (configuration not stated) | -4.28
CCc1ccc(C(=O)NCCNc2ncccn2)cc1 | 0.364
CC(C)NC(=O)C1CCC2(CCN(Cc3cnn(C)c3)CC2)CO1 (configuration not stated) | 9.67
CNCCN1C(=O)CC[C@H]2CN(c3cnc4ccccc4n3)CC[C@H]21 | -1.62

Structure (SMILES) | cytotoxicity at 10 µM [%]
Cc1cc2c(N3CCC(N(C)Cc4nccs4)CC3)ncnc2s1 | 45
Cn1cnnc1-c1ccnc(NCc2ccc3c(c2)OCCO3)c1 | -11
CC(C)N(Cc1ccccn1)S(=O)(=O)N1CCCC1c1ccco1 (configuration not stated) | -3.92
Cc1cc(NC(=O)NCCc2cccs2)n(C)n1 | 14.8
Cc1ccc(NC2(C(=O)NC(C)c3ncn[nH]3)CCCC2)cc1 (configuration not stated) | 0.317
CC(Oc1ccc(F)cc1F)C(=O)N1CCC2(CCCO2)CC1 (configuration not stated) | 2.24
CN1C(=O)C2(CC(=O)Nc3[nH]ncc32)c2cc(F)ccc21 (configuration not stated) | 0.488
COC1CCN(c2cc(C(C)C)nc3ccnn23)C1 (configuration not stated) | 0.343
CCC(=O)NC(c1cccnc1)c1cc(C)ccc1C (configuration not stated) | -2.8
Cc1ncsc1C(=O)N1CCCC(CO)(CC2CC2)C1 (configuration not stated) | -1.5
c1cnnc(N2CCCC2CNCc2cscn2)c1 (configuration not stated) | -5.78
Cn1nc(C(=O)NC2CCCCC2)cc1NC(=O)C1CC1 | -3.97
CSCCC1c2nc[nH]c2CCN1Cc1cncn1C (configuration not stated) | 13.3
Cc1ccc(-c2cc(CNC(=O)NC3CCCCNC3=O)on2)cc1 (configuration not stated) | -145
Cc1cc(C(=O)N2CCCC(n3ccnc3)C2)c(C)n1C1CC1 (configuration not stated) | 1.19
Nc1cc(O)nc(CCNC(=O)CC[C@@H]2CCCN3CCCC[C@H]23)n1 | -1.89
CCC[C@@H]1CN(Cc2ccc3c(c2)OCCO3)C[C@H]1C(=O)O | 0.324
Cc1nc(C)n(CC2CCCN2Cc2cn(-c3ccccc3)nn2)n1 (configuration not stated) | 3.87
COC1COC2(CCN(c3ccc(C#N)cc3)CC2)C1 (configuration not stated) | -79.6
Cc1[nH]nc(CCC(=O)NCC2CCN(C3CCCCC3)C2)c1C (configuration not stated) | -5.08
COCC1COCCC12CCN(S(=O)(=O)c1cccnc1)CC2 (configuration not stated) | 6.62
CCc1nc2c(s1)C(N(C)C(=O)c1cc[nH]n1)CCC2 (configuration not stated) | 7.76
CC(C)C(=O)NCC(=O)NCC1CCN(c2cnn(C)c(=O)c2)CC1 | 3.47

Structure (SMILES) | cytotoxicity at 10 µM [%]
Cc1cc(C)n(CC2CN(Cc3noc(C)n3)CCO2)n1 (configuration not stated) | 0.305
CCn1nc(CC(C)C)cc1C(=O)N1CC[C@@H](O)C1 | 16.5
Cc1csc(CCCNC(=O)[C@H]2CNC[C@@H](C(=O)N3CCCC3)C2)n1 | -15.9
c1ccc(C2CN(C3CC3)CC3(CCN(Cc4cscn4)CC3)C2)cc1 (configuration not stated) | 5.58
Cc1c(C(=O)NC2(C#N)CCSC2)nnn1-c1ccccc1Cl (configuration not stated) | -5.34
COc1ccc(C(C(=O)O)N(C)CCN2CCCC2)cc1F (configuration not stated) | 1.38
CCCc1nnc(N(C)CC2CCN(CC(C)C)CC2)o1 | 6.05
CN(Cc1cc(Br)cn1C)C(=O)c1cccnc1 | -5.95
Cc1cc(C2CCCN2Cc2ccc(S(=O)(=O)N(C)C)o2)on1 (configuration not stated) | -4.11
CC(C)(CN1CCC(Cc2ccc(C(=O)O)cc2)C1)N1CCOCC1 (configuration not stated) | 2.17
CC(C)(C)NC(=O)CNC(=O)Nc1cc(-c2ccccc2)ns1 | 16.6
Cn1cc(Br)cc(NC(=O)CC(C)(C)C)c1=O | 5.82
Cc1cccc(C(=O)N2CCC3(CC2)CC(c2ccccc2)C(=O)N3)c1 (configuration not stated) | 17.8
CS(=O)(=O)N1CC2(CCN(C3CCCCC3)C2)Cc2ccccc21 (configuration not stated) | 3.38
CC(=O)N1Cc2ccccc2CC1C(=O)Nc1ccc(C)cn1 (configuration not stated) | -0.147
Cc1cccc(S(=O)(=O)N2CC[C@H]3CO[C@H](CN(C)C)[C@H]3C2)c1 | -92.1
COCc1nn(C(C)C)c2c1CCN(Cc1ccoc1)C2 | 3.33
Cc1nn(C)c(C)c1C1CCCN1Cc1nc2ccccc2c(=O)[nH]1 (configuration not stated) | -15.9
CC(C)N1CCC(N2CCC(C(=O)N(C)C)CC2)CC1 | 4.71
Nc1no[n+]([O-])c1C(=O)NCc1ccco1 | 2.94
